Data taken from ChEMBL document CHEMBL4706704, “Potential of substituted quinazolines to interact with multiple targets in the treatment of cancer” (Bioorg Med Chem, 2021).
pEC50, pIC50: −log10 of the molar value.

Columns and labels:
MDA-MB-435 = experiment: Antiproliferative activity against human MDA-MB-435 cells assessed as reduction in cell viability by Sulforhodamine B assay; assay type: functional, cell-based
Procedure, shortened: (§1)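 SRB proliferation/cytotoxicity assay; parental lines obtained from ATCC. The HeLa WT-βIII line was generated as described in earlier work. IC50 is the average of at least 3 independent experiments, each run with triplicate points.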

[1] = Induction of microtubule depolymerization in rat A10 cells incubated for over night by immunofluorescence method; assay type: cell-based
Procedure, shortened: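 Rat A-10 cells were exposed overnight, fixed in cold methanol and stained for microtubules by indirect immunofluorescence with a β-tubulin antibody.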

[2] = Ratio of EC50 for induction of microtubule depolymerization in rat A10 cells to IC50 for antiproliferative activity against human MDA-MB-435 cells
HeLa [3] = experiment: Cytotoxicity against human HeLa cells assessed as reduction in cell viability by Sulforhodamine B assay; assay type: functional, cell-based
Procedure, shortened: (§2)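 SRB assay for antiproliferative/cytotoxic effect. HeLa WT-βIII and SK-OV-3-MDR1-6/6 lines were generated as described earlier and run alongside their parental lines.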

[4] = Resistant index, ratio of IC50 for cytotoxicity against human HeLa cells expressing WT-beta3 to IC50 for cytotoxicity against human HeLa cells; assay type: functional
SK-OV-3 [5] = experiment: Cytotoxicity against human SK-OV-3 cells assessed as reduction in cell viability by Sulforhodamine B assay; assay type: functional, cell-based; procedure, shortened: as §1
SK-OV-3 [6] = experiment: Cytotoxicity against human SK-OV-3 cells over expressing MDR1-6/6 assessed as reduction in cell viability by Sulforhodamine B assay; assay type: functional, cell-based; procedure, shortened: as §2
[7] = Resistant index, ratio of IC50 for cytotoxicity against human SK-OV-3 cells over expressing MDR1-6/6 cells to IC50 for cytotoxicity against human SK-OV-3 cells; assay type: functional
Chorioallantoic membrane [8] = experiment: Potency index, ratio IC50 for erlotinib to IC50 for test compound for antiangiogenic activity in Leghorn chicken fertilized egg chorioallantoic membrane; assay type: functional, tissue-based; settings: Gallus gallus
[9] = target: T1, Epidermal growth factor receptor (Homo sapiens, UniProt P00533); experiment: Inhibition of EGFR in human A431 cells preincubated for 60 mins followed by EGF stimulation and measured after 10 mins by ELISA; assay type: cell-based, A-431
[10] = target: T2, Vascular endothelial growth factor receptor 2 (Homo sapiens, UniProt P35968); experiment: Inhibition of VEGFR2 in human U251 cells preincubated for 60 mins followed by VEGF stimulation and measured after 10 mins by ELISA; assay type: cell-based, U-251
[11] = target: T3, Platelet-derived growth factor receptor beta (Homo sapiens, UniProt P09619); experiment: Inhibition of PDGFRbeta in human SH-SY5Y cells preincubated for 60 mins followed by PDGF stimulation and measured after 10 mins by ELISA; assay type: cell-based
HeLa [12] = experiment: Cytotoxicity against human HeLa cells over expressing WT-beta3 assessed as reduction in cell viability by Sulforhodamine B assay; assay type: functional, cell-based; procedure, shortened: as §1
A-431 = experiment: Cytotoxicity against human A-431 cells assessed as reduction in cell viability by Sulforhodamine B assay; assay type: functional, cell-based
U-251 = experiment: Cytotoxicity against human U-251 cells assessed as reduction in cell viability by Sulforhodamine B assay; assay type: functional, cell-based
Chorioallantoic membrane [13] = experiment: Antiangiogenic activity in Leghorn chicken fertilized egg chorioallantoic membrane assessed as reduction in VEGF/bFGF stimulated neovascularization after 40 hrs by microscopic based CAM assay; assay type: functional, tissue-based; settings: Gallus gallus
Procedure, shortened: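 VEGF/bFGF applied at saturation to a testing disk on the CAM. Compounds at various doses were added to the same disk 8 h later, then incubated 40 h more. Vessels were counted in 5–7 grids at 7.5X. Values are percent of growth-factor-only. IC50 by non-linear regression, 2–3 experiments, 2–5 replicates each.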

Bos taurus [14] = species: Bos taurus; experiment: Displacement of [3H]-colchicine from bovine brain tubulin at 5 uM after 10 mins by DEAE-cellulose filter method relative to control; assay type: tissue-based
Procedure, shortened: (§3)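 Tubulin 0.1 mg/mL (1.0 μM) incubated at 37 °C with 5.0 μM [3H]colchicine and inhibitor at 1.0 or 5.0 μM.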

Bos taurus [15] = species: Bos taurus; experiment: Displacement of [3H]-colchicine from bovine brain tubulin at 1 uM after 10 mins by DEAE-cellulose filter method relative to control; assay type: tissue-based; procedure, shortened: as §3
[16] = target: T1, Epidermal growth factor receptor; experiment: Potency index, ratio of IC50 for sunitinib to IC50 for test compound for inhibition of EGFR in human A431 cell; settings: A-431
[17] = target: T2, Vascular endothelial growth factor receptor 2; experiment: Potency index, ratio of IC50 for sunitinib to IC50 for test compound for inhibition of VEGFR2 in human U251 cells; assay type: cell-based; settings: U-251
[18] = target: T3, Platelet-derived growth factor receptor beta; experiment: Potency index, ratio of IC50 for sunitinib to IC50 for test compound for inhibition of PDGFRbeta in human SH-SY5Y cells; assay type: cell-based
[19] = target: T2, Vascular endothelial growth factor receptor 2; experiment: Potency index, ratio of IC50 for erlotinib to IC50 for test compound for inhibition of VEGFR2 in human U251 cells; assay type: cell-based; settings: U-251
[20] = target: T3, Platelet-derived growth factor receptor beta; experiment: Potency index, ratio of IC50 for erlotinib to IC50 for test compound for inhibition of PDGFRbeta in human SH-SY5Y cells; assay type: cell-based

T1 sequence (P00533 whole entry): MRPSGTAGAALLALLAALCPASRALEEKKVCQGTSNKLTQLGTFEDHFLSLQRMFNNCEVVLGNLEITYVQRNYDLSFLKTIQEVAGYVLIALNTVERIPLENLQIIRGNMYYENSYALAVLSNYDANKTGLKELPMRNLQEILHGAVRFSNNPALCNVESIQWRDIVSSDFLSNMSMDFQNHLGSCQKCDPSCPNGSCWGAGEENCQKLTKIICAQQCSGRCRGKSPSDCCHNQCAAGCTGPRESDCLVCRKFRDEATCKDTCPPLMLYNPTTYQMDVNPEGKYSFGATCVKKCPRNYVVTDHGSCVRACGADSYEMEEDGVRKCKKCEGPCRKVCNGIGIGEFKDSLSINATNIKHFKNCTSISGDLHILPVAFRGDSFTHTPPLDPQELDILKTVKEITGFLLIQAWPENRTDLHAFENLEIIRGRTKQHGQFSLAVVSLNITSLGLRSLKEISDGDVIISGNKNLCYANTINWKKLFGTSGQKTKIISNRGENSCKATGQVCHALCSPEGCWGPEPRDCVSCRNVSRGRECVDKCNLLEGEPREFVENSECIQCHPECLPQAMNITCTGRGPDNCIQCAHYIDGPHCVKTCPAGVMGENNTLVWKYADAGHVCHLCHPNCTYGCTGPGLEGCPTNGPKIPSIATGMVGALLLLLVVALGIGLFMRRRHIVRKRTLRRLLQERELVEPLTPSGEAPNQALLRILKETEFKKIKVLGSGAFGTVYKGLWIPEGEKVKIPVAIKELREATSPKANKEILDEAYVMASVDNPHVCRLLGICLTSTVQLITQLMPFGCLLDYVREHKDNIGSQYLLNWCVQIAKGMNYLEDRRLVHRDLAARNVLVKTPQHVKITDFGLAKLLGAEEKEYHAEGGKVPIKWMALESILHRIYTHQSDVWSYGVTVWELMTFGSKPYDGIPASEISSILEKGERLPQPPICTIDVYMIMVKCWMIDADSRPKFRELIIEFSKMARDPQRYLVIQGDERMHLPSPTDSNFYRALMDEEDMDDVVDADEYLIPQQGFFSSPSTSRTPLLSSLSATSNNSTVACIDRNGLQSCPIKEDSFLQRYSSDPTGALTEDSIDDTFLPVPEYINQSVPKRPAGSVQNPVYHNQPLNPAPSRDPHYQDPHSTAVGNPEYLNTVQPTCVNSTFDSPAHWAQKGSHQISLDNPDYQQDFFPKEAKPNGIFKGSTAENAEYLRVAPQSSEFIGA
T3 sequence (P09619 whole entry): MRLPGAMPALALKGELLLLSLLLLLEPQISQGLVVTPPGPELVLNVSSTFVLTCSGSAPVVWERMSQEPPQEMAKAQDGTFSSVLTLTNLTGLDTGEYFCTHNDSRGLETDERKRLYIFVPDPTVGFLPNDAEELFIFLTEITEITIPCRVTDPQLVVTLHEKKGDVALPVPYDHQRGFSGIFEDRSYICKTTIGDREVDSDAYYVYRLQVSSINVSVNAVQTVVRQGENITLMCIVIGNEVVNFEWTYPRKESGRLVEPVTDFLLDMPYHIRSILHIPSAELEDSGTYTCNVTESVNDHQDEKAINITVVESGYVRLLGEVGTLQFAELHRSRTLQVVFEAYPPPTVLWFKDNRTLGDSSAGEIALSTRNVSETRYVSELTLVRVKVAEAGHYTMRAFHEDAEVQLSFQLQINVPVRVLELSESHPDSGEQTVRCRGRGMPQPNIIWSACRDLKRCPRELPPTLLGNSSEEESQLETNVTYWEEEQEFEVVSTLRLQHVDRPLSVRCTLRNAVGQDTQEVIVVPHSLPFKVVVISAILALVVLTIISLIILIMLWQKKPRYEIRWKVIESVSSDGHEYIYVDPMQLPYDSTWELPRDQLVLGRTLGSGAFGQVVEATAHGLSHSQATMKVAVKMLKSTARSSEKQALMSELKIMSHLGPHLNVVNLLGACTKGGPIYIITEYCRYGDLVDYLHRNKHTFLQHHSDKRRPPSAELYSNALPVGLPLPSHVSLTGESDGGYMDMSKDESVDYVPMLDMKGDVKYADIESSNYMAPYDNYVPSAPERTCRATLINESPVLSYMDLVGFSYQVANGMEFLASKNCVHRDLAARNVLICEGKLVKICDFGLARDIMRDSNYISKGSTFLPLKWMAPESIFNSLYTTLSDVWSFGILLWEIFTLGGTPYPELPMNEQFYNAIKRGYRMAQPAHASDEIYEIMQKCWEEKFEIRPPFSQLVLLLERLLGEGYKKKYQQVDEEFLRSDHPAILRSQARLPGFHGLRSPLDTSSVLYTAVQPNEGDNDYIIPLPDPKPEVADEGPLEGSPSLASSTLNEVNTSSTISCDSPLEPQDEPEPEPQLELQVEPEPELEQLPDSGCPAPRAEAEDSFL
T2 sequence (P35968 whole entry): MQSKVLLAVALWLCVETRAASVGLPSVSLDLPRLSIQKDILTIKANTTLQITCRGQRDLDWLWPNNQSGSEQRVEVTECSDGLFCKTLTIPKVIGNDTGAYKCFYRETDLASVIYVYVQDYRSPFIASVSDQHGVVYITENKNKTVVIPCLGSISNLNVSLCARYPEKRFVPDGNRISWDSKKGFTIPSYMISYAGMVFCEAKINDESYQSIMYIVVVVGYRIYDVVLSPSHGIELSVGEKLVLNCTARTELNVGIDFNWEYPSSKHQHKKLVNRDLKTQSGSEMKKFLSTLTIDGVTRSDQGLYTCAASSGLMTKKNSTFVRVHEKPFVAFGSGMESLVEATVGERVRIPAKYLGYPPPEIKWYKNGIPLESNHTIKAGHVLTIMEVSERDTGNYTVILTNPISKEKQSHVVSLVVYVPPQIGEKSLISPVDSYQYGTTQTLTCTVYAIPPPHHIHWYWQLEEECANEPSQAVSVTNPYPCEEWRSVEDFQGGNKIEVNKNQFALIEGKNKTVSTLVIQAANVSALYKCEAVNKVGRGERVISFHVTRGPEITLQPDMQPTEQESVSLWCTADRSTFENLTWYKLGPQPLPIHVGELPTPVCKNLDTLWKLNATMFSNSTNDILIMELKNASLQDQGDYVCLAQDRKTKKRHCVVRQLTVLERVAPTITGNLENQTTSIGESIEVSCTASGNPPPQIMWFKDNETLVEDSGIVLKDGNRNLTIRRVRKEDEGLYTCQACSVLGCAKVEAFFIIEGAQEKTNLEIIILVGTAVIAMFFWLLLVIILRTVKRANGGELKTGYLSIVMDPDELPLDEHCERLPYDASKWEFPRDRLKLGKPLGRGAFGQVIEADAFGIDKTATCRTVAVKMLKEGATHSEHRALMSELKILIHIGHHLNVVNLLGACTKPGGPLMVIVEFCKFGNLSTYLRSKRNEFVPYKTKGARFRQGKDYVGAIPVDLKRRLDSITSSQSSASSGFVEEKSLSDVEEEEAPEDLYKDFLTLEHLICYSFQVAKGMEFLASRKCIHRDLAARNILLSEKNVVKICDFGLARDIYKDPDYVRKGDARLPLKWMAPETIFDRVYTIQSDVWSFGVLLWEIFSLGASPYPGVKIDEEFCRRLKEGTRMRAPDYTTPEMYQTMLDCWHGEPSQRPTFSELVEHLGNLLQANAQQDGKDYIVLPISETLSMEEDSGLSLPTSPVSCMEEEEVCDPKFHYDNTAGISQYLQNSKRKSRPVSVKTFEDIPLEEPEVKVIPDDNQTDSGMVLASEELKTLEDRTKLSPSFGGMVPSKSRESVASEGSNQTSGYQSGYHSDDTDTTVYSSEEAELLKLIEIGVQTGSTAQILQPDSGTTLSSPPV

COc1ccc(N(C)c2ncnc3ccccc23)cc1
pIC50 (MDA-MB-435): 8.15
pEC50 [1]: 8.09
Ratio [2]: 1.2
pIC50 (HeLa [3]): 8.07
Ratio IC50 [4]: 0.9
pIC50 (SK-OV-3 [5]): 7.98
pIC50 (SK-OV-3 [6]): 7.84
Ratio IC50 [7]: 1.4

COc1ccc2c(c1)CCCN2c1nc(C)nc2ccccc12
Ratio IC50 (Chorioallantoic membrane [8]): 9.4
pIC50 [9]: 8.30
pIC50 [10]: 8.03
pIC50 [11]: 8.11
pIC50 (MDA-MB-435): 8.96
pEC50 [1]: 8.52
Ratio [2]: 2.7
pIC50 (HeLa [3]): 8.92
pIC50 (HeLa [12]): 8.92
Ratio IC50 [4]: 1
pIC50 (SK-OV-3 [5]): 8.82
pIC50 (SK-OV-3 [6]): 8.66
Ratio IC50 [7]: 1.5
pIC50 (A-431): 8.60
pIC50 (U-251): 8.51
pIC50 (Chorioallantoic membrane [13]): 5.51

COc1cccc2cc(N(C)c3nc(C)nc4ccccc34)ccc12
pIC50 [9]: 7.97
pIC50 [10]: 7.77
pIC50 [11]: 7.53
pIC50 (MDA-MB-435): 8.70
pEC50 [1]: 8.62
Ratio [2]: 1.2
pIC50 (HeLa [3]): 8.60
pIC50 (HeLa [12]): 8.77
Ratio IC50 [4]: 0.7
pIC50 (SK-OV-3 [5]): 8.54
pIC50 (SK-OV-3 [6]): 8.46
Ratio IC50 [7]: 1.2
inhibition (Bos taurus [14]): 98%
inhibition (Bos taurus [15]): 88%
pIC50 (A-431): 8.28
pIC50 (U-251): 8.38

CSc1ccc(N(C)c2nc(Cl)nc3ccccc23)cc1
pIC50 (MDA-MB-435): 8.57
pEC50 [1]: 8.57
Ratio [2]: 1
pIC50 (HeLa [3]): 8.30
pIC50 (HeLa [12]): 8.49
Ratio IC50 [4]: 0.6
pIC50 (SK-OV-3 [5]): 8.48
pIC50 (SK-OV-3 [6]): 8.46
Ratio IC50 [7]: 1.1

COc1ccc2c(c1)CCCN2c1ncnc2ccccc12
pIC50 [9]: 7.31
pIC50 [10]: 6.95
pIC50 [11]: 7.27
pIC50 (MDA-MB-435): 7.91
pEC50 [1]: 7.63
Ratio [2]: 1.9
pIC50 (HeLa [3]): 7.77
pIC50 (HeLa [12]): 7.88
Ratio IC50 [4]: 0.8
pIC50 (SK-OV-3 [5]): 7.74
pIC50 (SK-OV-3 [6]): 7.63
Ratio IC50 [7]: 1.3
pIC50 (A-431): 7.79
pIC50 (U-251): 7.56

COc1ccc2c(c1)CCCN2c1nc(Cl)nc2ccccc12
pIC50 [10]: 7.26
pIC50 [11]: 7.09
pIC50 (MDA-MB-435): 9.15
pEC50 [1]: 8.70
pIC50 (HeLa [3]): 9.22
pIC50 (SK-OV-3 [5]): 9.10
pIC50 (SK-OV-3 [6]): 9.00
pIC50 (A-431): 8.74
pIC50 (U-251): 7.83
pIC50 (Chorioallantoic membrane [13]): 4.38

COc1ccc(/C=C\c2cc(OC)c(OC)c(OC)c2)cc1O [COMBRETASTATIN A4]
pEC50 [1]: 8.01

COc1cccc2cc(N(C)c3nc(Cl)nc4ccccc34)ccc12
pIC50 (MDA-MB-435): 8.85
pEC50 [1]: 8.72
Ratio [2]: 1.4
pIC50 (HeLa [3]): 8.55
pIC50 (HeLa [12]): 8.80
Ratio IC50 [4]: 0.6
pIC50 (SK-OV-3 [5]): 8.55
pIC50 (SK-OV-3 [6]): 8.59
Ratio IC50 [7]: 0.9

C#Cc1cccc(Nc2ncnc3cc(OCCOC)c(OCCOC)cc23)c1 [ERLOTINIB]
pIC50 (Chorioallantoic membrane [13]): 5.51

CSc1ccc(N(C)c2ncnc3ccccc23)cc1
pIC50 (MDA-MB-435): 8.11
pEC50 [1]: 7.91
Ratio [2]: 1.6
pIC50 (HeLa [3]): 8.07
pIC50 (HeLa [12]): 8.14
Ratio IC50 [4]: 0.6
pIC50 (SK-OV-3 [5]): 7.87
pIC50 (SK-OV-3 [6]): 7.81
Ratio IC50 [7]: 1.1

COc1ccc(N(C)c2nc(Cl)nc3ccccc23)cc1
pIC50 [9]: 8.44
pIC50 [10]: 7.01
pIC50 [11]: 7.12
inhibition (Bos taurus [14]): 99%
inhibition (Bos taurus [15]): 92%
pIC50 (A-431): 8.92
pIC50 (U-251): 7.49
pIC50 (Chorioallantoic membrane [13]): 3.89

COc1ccc(N(C)c2nc(C)nc3ccccc23)cc1 [VERUBULIN]
pIC50 [9]: 8.55
pIC50 [10]: 8.08
pIC50 [11]: 8.25
Ratio IC50 [16]: 61
Ratio IC50 [17]: 2
Ratio IC50 [18]: 15
Ratio IC50 [19]: 15
Ratio IC50 [20]: 2
pIC50 (MDA-MB-435): 8.77
pEC50 [1]: 8.68
Ratio [2]: 1.2
pIC50 (HeLa [3]): 8.70
pIC50 (HeLa [12]): 8.82
Ratio IC50 [4]: 0.8
pIC50 (SK-OV-3 [5]): 8.66
pIC50 (SK-OV-3 [6]): 8.59
Ratio IC50 [7]: 1.2
pIC50 (A-431): 9.05
pIC50 (Chorioallantoic membrane [13]): 5.55

CSc1ccc(N(C)c2nc(C)nc3ccccc23)cc1
pIC50 [9]: 8.06
pIC50 [10]: 7.83
pIC50 [11]: 6.64
inhibition (Bos taurus [14]): 99%
inhibition (Bos taurus [15]): 91%
pIC50 (A-431): 8.54
pIC50 (U-251): 8.31
